What was measured:
[1] = biological target: BMP-2-inducible protein kinase (Homo sapiens) (UniProt Q9NSY1); experiment: Inhibition of recombinant BMP2K (unknown origin) at 10 uM by DSF assay relative to staurosporine
Summary of the method: (§1)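 Differential scanning fluorimetry on an in-house panel of 90 recombinant kinases. Stabilization is read as the shift in melting temperature (ΔTm) relative to ligand-free protein. Staurosporine served as the positive control, and binding was also compared against its ΔTm.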

[2] = biological target: Glycogen synthase kinase-3 alpha (Homo sapiens, UniProt P49840); experiment: Inhibition of GSK3A (unknown origin) assessed as residual activity at 1 uM by Kinomescan assay relative to staurosporine
Glycogen synthase kinase-3 alpha, sequence (P49840 2-483 limits assumed): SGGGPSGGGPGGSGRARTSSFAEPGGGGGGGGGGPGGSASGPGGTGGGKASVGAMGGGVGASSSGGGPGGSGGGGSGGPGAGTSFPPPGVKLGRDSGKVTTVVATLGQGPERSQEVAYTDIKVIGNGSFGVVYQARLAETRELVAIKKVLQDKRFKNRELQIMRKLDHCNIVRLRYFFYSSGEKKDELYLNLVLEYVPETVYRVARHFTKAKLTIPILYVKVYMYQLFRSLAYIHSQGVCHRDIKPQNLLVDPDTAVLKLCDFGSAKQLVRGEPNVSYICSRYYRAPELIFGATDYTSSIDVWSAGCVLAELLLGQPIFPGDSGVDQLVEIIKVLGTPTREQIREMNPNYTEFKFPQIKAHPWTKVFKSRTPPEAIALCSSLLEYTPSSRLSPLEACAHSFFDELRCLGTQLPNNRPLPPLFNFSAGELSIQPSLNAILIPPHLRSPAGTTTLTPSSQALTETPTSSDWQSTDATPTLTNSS

[3] = biological target: Vascular endothelial growth factor receptor 1 (Homo sapiens) (UniProt P17948); experiment: Binding affinity to recombinant FLT1 (unknown origin) assessed as change in melting temperature at 10 uM by DSF assay; summary of the method: as §1
Vascular endothelial growth factor receptor 1 (Homo sapiens), sequence (P17948 whole entry): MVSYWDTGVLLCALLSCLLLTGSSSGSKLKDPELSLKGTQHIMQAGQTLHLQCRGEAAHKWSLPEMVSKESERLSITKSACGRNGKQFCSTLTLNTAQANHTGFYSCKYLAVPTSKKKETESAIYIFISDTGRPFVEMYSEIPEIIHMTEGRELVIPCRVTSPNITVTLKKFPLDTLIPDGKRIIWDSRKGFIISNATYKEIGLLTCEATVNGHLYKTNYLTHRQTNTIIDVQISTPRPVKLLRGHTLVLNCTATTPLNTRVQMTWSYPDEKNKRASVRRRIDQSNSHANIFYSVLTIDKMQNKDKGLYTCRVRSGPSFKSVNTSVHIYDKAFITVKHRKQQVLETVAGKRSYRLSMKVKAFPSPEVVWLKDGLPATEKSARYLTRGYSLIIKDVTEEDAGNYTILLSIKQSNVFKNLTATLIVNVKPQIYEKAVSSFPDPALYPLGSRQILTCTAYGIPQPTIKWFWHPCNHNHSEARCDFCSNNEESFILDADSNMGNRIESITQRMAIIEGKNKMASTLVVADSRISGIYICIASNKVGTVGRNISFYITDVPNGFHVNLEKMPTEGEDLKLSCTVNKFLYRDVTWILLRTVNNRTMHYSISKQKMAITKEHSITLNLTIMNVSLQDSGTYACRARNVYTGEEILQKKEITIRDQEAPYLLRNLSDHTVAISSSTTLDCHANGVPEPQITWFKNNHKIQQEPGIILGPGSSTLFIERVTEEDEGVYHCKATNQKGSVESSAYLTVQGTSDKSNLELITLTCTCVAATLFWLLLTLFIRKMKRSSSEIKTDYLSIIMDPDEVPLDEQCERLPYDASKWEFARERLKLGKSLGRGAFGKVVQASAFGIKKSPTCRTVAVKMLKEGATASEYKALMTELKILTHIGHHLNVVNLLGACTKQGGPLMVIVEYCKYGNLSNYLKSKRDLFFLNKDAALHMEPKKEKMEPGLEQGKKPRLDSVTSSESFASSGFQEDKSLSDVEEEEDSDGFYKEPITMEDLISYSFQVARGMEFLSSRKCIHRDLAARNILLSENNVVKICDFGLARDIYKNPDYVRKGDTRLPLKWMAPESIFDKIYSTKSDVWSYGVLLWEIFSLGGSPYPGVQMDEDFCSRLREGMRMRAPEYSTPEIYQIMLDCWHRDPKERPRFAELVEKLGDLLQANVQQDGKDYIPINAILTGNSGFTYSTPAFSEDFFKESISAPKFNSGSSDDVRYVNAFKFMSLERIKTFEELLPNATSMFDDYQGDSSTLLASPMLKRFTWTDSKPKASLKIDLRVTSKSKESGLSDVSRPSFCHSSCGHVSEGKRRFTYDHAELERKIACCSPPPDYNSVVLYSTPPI

[4] = biological target: MAP/microtubule affinity-regulating kinase 3 (Homo sapiens) (UniProt P27448); experiment: Binding affinity to recombinant MARK3 (unknown origin) assessed as change in melting temperature at 10 uM by DSF assay; summary of the method: as §1
MAP/microtubule affinity-regulating kinase 3 (Homo sapiens), sequence (P27448 whole entry, looked up): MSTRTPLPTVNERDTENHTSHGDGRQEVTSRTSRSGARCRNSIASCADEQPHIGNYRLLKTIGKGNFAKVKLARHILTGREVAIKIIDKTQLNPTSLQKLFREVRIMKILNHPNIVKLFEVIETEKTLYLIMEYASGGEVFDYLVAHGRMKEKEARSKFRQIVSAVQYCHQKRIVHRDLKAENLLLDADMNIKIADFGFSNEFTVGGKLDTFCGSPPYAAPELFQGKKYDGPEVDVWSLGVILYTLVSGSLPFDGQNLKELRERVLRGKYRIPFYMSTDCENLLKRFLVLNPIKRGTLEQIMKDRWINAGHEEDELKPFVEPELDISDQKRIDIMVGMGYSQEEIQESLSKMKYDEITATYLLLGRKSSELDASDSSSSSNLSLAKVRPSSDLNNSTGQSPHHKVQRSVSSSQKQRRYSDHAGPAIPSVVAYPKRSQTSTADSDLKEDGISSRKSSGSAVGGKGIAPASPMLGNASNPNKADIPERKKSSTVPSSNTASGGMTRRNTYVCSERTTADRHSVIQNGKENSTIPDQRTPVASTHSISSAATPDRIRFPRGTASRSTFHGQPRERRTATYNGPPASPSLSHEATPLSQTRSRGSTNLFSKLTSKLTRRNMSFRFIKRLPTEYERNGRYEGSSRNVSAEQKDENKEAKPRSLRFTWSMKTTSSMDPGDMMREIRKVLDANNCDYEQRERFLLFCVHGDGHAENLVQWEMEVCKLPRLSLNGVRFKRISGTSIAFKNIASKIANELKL

[5] = biological target: T1, Bone morphogenetic protein receptor type-2 (Homo sapiens) (UniProt Q13873); experiment: Binding affinity to BMPR2 (unknown origin) assessed as change in enthalpy by ITC assay
T1 sequence (whole entry): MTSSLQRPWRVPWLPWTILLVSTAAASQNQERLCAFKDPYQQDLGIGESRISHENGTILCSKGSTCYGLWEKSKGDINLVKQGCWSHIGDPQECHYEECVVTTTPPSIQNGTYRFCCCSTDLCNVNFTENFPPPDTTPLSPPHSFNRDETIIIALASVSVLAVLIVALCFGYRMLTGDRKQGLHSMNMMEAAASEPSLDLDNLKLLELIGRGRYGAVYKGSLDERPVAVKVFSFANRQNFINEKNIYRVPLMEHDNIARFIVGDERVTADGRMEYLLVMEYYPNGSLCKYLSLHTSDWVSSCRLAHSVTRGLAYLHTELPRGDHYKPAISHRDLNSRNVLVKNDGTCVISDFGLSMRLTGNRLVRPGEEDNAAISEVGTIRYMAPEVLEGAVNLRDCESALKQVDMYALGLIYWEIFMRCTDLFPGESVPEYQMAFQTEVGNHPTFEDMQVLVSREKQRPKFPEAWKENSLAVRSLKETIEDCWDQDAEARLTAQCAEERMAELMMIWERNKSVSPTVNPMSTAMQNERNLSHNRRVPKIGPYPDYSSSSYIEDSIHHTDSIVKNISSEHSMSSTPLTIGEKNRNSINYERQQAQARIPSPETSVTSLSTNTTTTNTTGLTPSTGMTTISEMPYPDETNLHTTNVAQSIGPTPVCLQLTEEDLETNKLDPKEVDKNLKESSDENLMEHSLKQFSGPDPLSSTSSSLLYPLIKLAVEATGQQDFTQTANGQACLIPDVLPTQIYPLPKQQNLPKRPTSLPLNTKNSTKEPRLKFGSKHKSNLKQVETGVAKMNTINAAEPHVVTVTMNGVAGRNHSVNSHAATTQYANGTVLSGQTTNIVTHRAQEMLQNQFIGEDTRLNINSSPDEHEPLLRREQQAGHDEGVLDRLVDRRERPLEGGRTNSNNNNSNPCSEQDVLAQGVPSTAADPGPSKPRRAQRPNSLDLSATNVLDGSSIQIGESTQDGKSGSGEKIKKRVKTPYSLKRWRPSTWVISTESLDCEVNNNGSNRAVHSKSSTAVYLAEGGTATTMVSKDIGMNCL
Summary of the method: (§2)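 Binding measured by isothermal titration calorimetry against the recombinant BMPR2 kinase domain. Thermodynamic binding parameters, including the dissociation constant, were derived from the titration data.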

[6] = biological target: Cyclin-dependent kinase 2 (Homo sapiens) (UniProt P24941); experiment: Inhibition of recombinant CDK2 (unknown origin) at 10 uM by DSF assay relative to staurosporine; summary of the method: as §1
[7] = biological target: Serine/threonine-protein kinase RIO2 (Homo sapiens) (UniProt Q9BVS4); experiment: Inhibition of RIOK2 (unknown origin) assessed as residual activity at 1 uM by Kinomescan assay relative to staurosporine
Serine/threonine-protein kinase RIO2 (Homo sapiens), sequence (Q9BVS4 whole entry, looked up): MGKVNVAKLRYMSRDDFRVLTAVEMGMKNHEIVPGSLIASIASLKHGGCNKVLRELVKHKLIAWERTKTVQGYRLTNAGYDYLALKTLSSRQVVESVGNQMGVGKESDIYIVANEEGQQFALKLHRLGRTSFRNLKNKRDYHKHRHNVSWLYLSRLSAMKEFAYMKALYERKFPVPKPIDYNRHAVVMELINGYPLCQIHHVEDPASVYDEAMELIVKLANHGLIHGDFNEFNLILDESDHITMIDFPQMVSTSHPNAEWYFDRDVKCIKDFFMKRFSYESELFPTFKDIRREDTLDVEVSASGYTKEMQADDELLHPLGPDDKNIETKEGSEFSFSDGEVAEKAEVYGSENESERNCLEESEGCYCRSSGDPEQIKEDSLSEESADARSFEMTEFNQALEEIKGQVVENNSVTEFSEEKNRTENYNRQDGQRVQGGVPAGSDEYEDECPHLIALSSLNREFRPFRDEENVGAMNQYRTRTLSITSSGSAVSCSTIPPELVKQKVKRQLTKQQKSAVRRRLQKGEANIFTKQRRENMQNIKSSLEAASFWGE

[8] = biological target: T2, Serine/threonine-protein kinase 4 (Homo sapiens) (UniProt Q13043); experiment: Binding affinity to recombinant STK4 (unknown origin) assessed as change in melting temperature at 10 uM by DSF assay; summary of the method: as §1
T2 sequence (whole entry): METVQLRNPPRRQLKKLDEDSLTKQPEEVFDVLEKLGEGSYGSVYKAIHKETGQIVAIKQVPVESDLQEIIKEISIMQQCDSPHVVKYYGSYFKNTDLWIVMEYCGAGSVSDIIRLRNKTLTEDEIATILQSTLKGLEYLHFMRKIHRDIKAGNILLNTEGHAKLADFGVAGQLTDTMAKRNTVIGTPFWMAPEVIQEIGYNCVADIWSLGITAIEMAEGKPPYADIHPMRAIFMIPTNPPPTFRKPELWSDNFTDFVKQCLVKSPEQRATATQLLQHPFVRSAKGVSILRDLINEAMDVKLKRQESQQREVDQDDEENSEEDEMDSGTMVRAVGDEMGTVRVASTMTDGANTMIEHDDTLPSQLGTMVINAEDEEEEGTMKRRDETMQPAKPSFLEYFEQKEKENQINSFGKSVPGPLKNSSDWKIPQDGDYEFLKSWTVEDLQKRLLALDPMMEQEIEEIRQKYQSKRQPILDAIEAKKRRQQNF

[9] = biological target: Glycogen synthase kinase-3 beta (Homo sapiens, UniProt P49841); experiment: Inhibition of N-terminal NanoLuc-fused full length intact GSK3B (unknown origin) transfected in HEK293T cells incubated for 2 hrs in presence of tracer K8 by NanoBRET assay; type: cell-based
Glycogen synthase kinase-3 beta, sequence (P49841 whole entry, the tested form may be a part): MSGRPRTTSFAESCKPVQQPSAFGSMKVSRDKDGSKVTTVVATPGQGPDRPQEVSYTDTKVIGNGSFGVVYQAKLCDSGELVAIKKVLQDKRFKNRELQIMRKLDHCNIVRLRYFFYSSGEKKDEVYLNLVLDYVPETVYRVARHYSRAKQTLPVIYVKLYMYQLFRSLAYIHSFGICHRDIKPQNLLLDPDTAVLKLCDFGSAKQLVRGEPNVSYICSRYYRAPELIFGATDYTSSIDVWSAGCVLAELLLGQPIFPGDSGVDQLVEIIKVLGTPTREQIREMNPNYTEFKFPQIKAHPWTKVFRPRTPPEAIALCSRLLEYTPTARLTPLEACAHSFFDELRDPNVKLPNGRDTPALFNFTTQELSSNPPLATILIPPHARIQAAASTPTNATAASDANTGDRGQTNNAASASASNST
Summary of the method: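 Cellular target engagement by NanoBRET in intact cells expressing NanoLuc-fused GSK3A or GSK3B, with EC50 values derived from tracer displacement.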

[10] = biological target: T2, Serine/threonine-protein kinase 4 (Homo sapiens); experiment: Inhibition of recombinant STK4 (unknown origin) at 10 uM by DSF assay relative to staurosporine; summary of the method: as §1
[11] = biological target: T1, Bone morphogenetic protein receptor type-2 (Homo sapiens); experiment: Binding affinity to BMPR2 (unknown origin) assessed as change in entropy by ITC assay; summary of the method: as §2
[12] = biological target: T1, Bone morphogenetic protein receptor type-2 (Homo sapiens); experiment: Inhibition of recombinant BMPR2 (unknown origin) at 10 uM by DSF assay relative to […]
[13] = biological target: T1, Bone morphogenetic protein receptor type-2 (Homo sapiens); experiment: Inhibition of BMPR2 (unknown origin) assessed as residual activity at 1 uM by Kinomescan assay relative to staurosporine

BMP-2-inducible protein kinase (Homo sapiens), sequence (Q9NSY1 whole entry, looked up): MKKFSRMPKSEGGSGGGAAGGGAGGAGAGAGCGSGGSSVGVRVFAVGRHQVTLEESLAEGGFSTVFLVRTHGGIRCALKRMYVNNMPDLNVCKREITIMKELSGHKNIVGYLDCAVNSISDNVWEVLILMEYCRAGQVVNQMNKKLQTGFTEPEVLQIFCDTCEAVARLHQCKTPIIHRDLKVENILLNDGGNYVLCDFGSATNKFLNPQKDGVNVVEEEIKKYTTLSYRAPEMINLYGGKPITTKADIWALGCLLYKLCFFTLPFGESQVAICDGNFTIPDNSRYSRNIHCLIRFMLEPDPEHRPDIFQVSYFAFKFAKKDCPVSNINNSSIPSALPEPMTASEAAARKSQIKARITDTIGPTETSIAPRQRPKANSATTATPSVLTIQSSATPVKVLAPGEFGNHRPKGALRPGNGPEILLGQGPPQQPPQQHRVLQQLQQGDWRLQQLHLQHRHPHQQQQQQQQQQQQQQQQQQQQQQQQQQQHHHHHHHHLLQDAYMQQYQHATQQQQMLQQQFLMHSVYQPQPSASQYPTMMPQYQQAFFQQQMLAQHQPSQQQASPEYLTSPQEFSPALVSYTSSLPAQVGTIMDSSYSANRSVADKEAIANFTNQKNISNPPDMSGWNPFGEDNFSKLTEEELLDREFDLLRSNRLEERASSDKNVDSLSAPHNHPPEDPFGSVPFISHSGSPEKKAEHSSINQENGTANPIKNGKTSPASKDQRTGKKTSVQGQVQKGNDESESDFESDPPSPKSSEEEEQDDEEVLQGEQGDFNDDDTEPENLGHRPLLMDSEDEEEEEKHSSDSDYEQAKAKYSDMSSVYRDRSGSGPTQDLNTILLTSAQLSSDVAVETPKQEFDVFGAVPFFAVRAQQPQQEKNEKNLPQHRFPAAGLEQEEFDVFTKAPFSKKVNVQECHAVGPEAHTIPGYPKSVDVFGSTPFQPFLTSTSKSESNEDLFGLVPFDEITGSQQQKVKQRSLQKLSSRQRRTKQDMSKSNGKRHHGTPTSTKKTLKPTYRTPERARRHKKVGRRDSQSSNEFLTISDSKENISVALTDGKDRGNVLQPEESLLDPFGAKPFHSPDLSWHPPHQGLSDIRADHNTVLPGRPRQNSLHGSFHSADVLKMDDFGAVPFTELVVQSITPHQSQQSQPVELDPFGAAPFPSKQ

inhibition [1]: 30%
Activity [2]: 16%
ΔTm [3]: 4.2 °C
ΔTm [4]: 3.9 °C
deltaH [5]: -8.41 kcal/mol
inhibition [6]: 25%
Activity [7]: 27%
ΔTm [8]: 3.2 °C
IC50 [9]: 34 µM
inhibition [10]: 22%
deltaS [11]: 3.7 cal/mol.K
inhibition [12]: 103%
Activity [13]: 8.3%
Structure (SMILES): O=C1NCCc2ccc(cc2)Nc2nccc(n2)Nc2cc1[nH]n2
